Activity calls are given as the source filed them. The rule behind the calls is not given here.
Assays:
Olaparib-resistant PEO1 [1] = assay: Inhibition of EHMT1/2 in human Olaparib-resistant PEO1 cells assessed as reduction in total CDC25C protein level at 1 uM for 72 hrs by immunoblot analysis; assay type: functional, cell-based
Summary of the method: (§1)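 PEO1-OR cells were treated with olaparib and/or UNC0642 as for the cell-cycle experiment. Total RIPA lysates were immunoblotted for cell-cycle proteins, and band intensity was normalized to actin, relative to the non-pretreated control.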

Olaparib-resistant PEO1 [2] = assay: Induction of cell cycle arrest in human Olaparib-resistant PEO1 cells assessed as accumulation of cells in G2 phase pretreated for 72 hrs by UNC0642 follwed by compound addition at 1 uM incubated for 72 hrs by propidium iodide staining based flow cytometry analysis (reference value: 23.2 %); assay type: functional
Olaparib-resistant PEO1 [3] = assay: Induction of cell cycle arrest in human Olaparib-resistant PEO1 cells assessed as accumulation of cells in G1 phase pretreated for 72 hrs by UNC0642 follwed by compound addition at 1 uM incubated for 72 hrs by propidium iodide staining based flow cytometry analysis (reference value: 52.9%); assay type: functional
Olaparib-resistant PEO1 [4] = assay: Induction of cell cycle arrest in human Olaparib-resistant PEO1 cells assessed as accumulation of cells in S phase pretreated for 72 hrs by UNC0642 follwed by compound addition at 1 uM incubated for 72 hrs by propidium iodide staining based flow cytometry analysis (reference value: 21.9%); assay type: functional
Olaparib-resistant PEO1 [5] = assay: Inhibition of EHMT1/2 in human Olaparib-resistant PEO1 cells assessed as reduction in Cyclin A protein level at 1 uM for 72 hrs by immunoblot analysis; assay type: functional, cell-based; summary of the method: as §1
Olaparib-resistant PEO1 [6] = assay: Induction of cell cycle arrest in human Olaparib-resistant PEO1 cells assessed as accumulation of cells in G2 phase pretreated for 72 hrs by vehicle follwed by compound addition at 1 uM incubated for 72 hrs by propidium iodide staining based flow cytometry analysis (reference value: 20.7%); assay type: functional
Olaparib-resistant PEO1 [7] = assay: Antitumor activity against human Olaparib-resistant PEO1 cells assessed as H3K9me2 protein level for 72 hrs by immunoblot analysis; assay type: functional, cell-based
Summary of the method: (§2)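 PEO1-OR cells treated 72 h with DMSO or UNC0642 at two-fold dilutions from 2 μM to 125 nM. Histone extracts immunoblotted for H3K9me2, with H3K27me3 as a specificity check; densitometry normalized to total H3. For immunofluorescence, cells were fixed on coverslips in 4% paraformaldehyde and permeabilized with 0.2% Triton X-100, with DAPI counterstain.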

Olaparib-resistant PEO1 [8] = assay: Induction of cell cycle arrest in human Olaparib-resistant PEO1 cells assessed as accumulation of cells in G1 phase pretreated for 72 hrs by vehicle follwed by compound addition at 1 uM incubated for 72 hrs by propidium iodide staining based flow cytometry analysis (reference value: 54.7%); assay type: functional
Olaparib-resistant PEO1 [9] = assay: Induction of cell cycle arrest in human Olaparib-resistant PEO1 cells assessed as accumulation of cells in S phase pretreated for 72 hrs by vehicle follwed by compound addition at 1 uM incubated for 72 hrs by propidium iodide staining based flow cytometry analysis (reference value: 21.5%); assay type: functional
Olaparib-resistant PEO1 [10] = assay: Antitumor activity against human Olaparib-resistant PEO1 cells assessed as H3K9me2 protein level at 500 nM for 72 hrs by immunofluorescence analysis; assay type: functional, cell-based; summary of the method: as §2
Olaparib-resistant PEO1 [11] = assay: Inhibition of EHMT1/2 in human Olaparib-resistant PEO1 cells assessed as reduction in Cyclin B1 protein level at 1 uM for 72 hrs by immunoblot analysis; assay type: functional, cell-based; summary of the method: as §1
[12] = target: T1, Histone-lysine N-methyltransferase EHMT1 (Homo sapiens) (UniProt Q9H9B1); assay: Inhibition of EHMT1 in human Olaparib-resistant PEO1 cells assessed as reduction in CDC25C phosphorylation at 1 uM for 72 hrs by immunoblot analysis; assay type: cell-based; summary of the method: as §1
T1 sequence (whole entry): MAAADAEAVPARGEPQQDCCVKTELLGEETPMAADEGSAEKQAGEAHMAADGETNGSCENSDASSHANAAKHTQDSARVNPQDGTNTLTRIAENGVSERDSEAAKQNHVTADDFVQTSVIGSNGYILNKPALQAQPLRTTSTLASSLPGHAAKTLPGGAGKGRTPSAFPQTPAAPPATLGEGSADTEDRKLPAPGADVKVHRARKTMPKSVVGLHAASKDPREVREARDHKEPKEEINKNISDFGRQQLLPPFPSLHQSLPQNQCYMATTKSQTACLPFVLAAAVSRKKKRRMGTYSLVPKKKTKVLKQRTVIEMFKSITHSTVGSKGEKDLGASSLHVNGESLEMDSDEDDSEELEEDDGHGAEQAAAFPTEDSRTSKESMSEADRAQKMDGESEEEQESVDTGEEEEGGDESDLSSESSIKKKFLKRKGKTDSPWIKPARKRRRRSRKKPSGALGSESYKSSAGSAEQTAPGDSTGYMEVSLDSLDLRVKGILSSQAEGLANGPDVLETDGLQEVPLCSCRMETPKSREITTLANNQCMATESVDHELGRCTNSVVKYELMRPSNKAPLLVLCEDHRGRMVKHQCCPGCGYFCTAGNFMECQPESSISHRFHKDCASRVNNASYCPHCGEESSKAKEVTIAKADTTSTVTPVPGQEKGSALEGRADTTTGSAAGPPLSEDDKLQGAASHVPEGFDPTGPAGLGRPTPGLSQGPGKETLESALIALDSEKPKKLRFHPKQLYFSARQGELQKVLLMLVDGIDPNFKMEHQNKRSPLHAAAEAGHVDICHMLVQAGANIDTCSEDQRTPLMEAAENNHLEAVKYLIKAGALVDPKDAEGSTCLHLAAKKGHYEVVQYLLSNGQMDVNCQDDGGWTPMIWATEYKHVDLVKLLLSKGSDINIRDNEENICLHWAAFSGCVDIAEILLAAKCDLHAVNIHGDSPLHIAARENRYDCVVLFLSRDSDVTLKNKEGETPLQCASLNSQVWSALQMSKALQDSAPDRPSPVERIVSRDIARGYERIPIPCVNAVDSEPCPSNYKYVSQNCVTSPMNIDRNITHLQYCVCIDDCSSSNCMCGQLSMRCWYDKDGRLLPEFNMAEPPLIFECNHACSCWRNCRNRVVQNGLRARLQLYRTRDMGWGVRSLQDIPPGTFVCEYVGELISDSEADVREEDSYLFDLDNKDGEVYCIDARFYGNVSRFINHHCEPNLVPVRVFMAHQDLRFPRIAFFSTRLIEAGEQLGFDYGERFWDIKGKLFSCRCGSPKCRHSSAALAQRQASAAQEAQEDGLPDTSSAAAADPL

- inhibition [12]: Active
Structure (SMILES): COc1cc2c(NC3CCN(C(C)C)CC3)nc(N3CCC(F)(F)CC3)nc2cc1OCCCN1CCCC1
- Activity (Olaparib-resistant PEO1 [1]): Active
- Activity (Olaparib-resistant PEO1 [2]): 22.5%
- Activity (Olaparib-resistant PEO1 [3]): 51.7%
- Activity (Olaparib-resistant PEO1 [4]): 23.4%
- Activity (Olaparib-resistant PEO1 [5]): Active
- Activity (Olaparib-resistant PEO1 [6]): 21.5%
- Activity (Olaparib-resistant PEO1 [7]): Active
- Activity (Olaparib-resistant PEO1 [8]): 53.3%
- Activity (Olaparib-resistant PEO1 [9]): 22.8%
- Activity (Olaparib-resistant PEO1 [10]): Active
- Activity (Olaparib-resistant PEO1 [11]): Active
